From PubChem BioAssay AID1916 (Vanderbilt High Throughput Screening Facility, 2009)
Calls of active or inactive are those of the source. How the calls were made is not given here.

target: ATP-sensitive inward rectifier potassium channel 1 (Homo sapiens) (UniProt P48048); assay: ROMK (Kir1.1) channel inhibitors among analogs, SAR follow-up, Tet-inducible ROMK cells, thallium flux, FluoZin2 (AID 1916); conditions: thallium flux FluoZin2 fluorescence
Method in brief: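 Read-out basis: F/F0 slope over 7–12 s, normalized to TPNQ activity | Assay system: Tet-induced ROMK-expressing cells | Times: 20 min compound preincubation at room temperature | Probe or stimulus: Thallium stimulus buffer | Doses: 11-point compound series in threefold dilution steps | Medium: Serum-free medium during overnight Tet induction | Detection: FluoZin2 thallium flux fluorescence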

Chain of ATP-sensitive inward rectifier potassium channel 1 (Homo sapiens) (P48048 whole entry, looked up): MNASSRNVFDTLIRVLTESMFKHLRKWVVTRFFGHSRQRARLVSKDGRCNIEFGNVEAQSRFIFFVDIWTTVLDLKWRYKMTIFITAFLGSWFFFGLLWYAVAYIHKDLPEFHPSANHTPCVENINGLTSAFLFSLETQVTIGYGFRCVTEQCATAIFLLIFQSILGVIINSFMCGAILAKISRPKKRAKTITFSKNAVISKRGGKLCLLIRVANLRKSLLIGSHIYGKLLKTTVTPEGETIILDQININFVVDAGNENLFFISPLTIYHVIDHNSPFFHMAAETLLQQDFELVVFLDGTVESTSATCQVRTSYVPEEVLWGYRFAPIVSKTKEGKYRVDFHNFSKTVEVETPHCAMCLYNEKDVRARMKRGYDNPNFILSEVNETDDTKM

Structure (SMILES)	IC50
N#Cc1ccccc1CN1CCOCCOCCN(Cc2ccccc2C#N)CCOCC1	8.53 µM
COC(=O)c1ccc(CN2CCOCCOCCN(Cc3ccc(C(=O)OC)cc3)CCOCC2)cc1	32.6 µM
N#Cc1cccc(CN2CCOCCOCCN(Cc3cccc(C#N)c3)CCOCC2)c1	0.324 µM
FC(F)(F)c1cc(CN2CCOCCOCCN(Cc3cc(C(F)(F)F)cc(C(F)(F)F)c3)CCOCC2)cc(C(F)(F)F)c1	24.3 µM
CC(C)c1ccc(CN2CCOCCOCCN(Cc3ccc(C(C)C)cc3)CCOCC2)cc1	inactive
FC(F)(F)c1cccc(CN2CCOCCOCCN(Cc3cccc(C(F)(F)F)c3)CCOCC2)c1	30.6 µM
COc1cc(CN2CCOCCOCCN(Cc3cc(OC)cc(OC)c3)CCOCC2)cc(OC)c1	37.6 µM

The next lines start with the values.

IC50	Structure (SMILES)
13.3 µM	Cc1ccccc1CN1CCOCCOCCN(Cc2ccccc2C)CCOCC1
inactive	COc1ccccc1CN1CCOCCOCCN(Cc2ccccc2OC)CCOCC1
inactive	Clc1ccc(CN2CCOCCOCCN(Cc3ccc(Cl)cc3)CCOCC2)cc1
19.7 µM	Cc1ccsc1CN1CCOCCOCCN(Cc2sccc2C)CCOCC1
25.2 µM	COc1cccc(CN2CCOCCOCCN(Cc3cccc(OC)c3)CCOCC2)c1
inactive	CN(C)c1ccc(CN2CCOCCOCCN(Cc3ccc(N(C)C)cc3)CCOCC2)cc1
inactive	Oc1ccccc1CN1CCOCCOCCN(Cc2ccccc2O)CCOCC1
14.2 µM	O=[N+]([O-])c1ccc(CN2CCOCCOCCN(Cc3ccc([N+](=O)[O-])cc3)CCOCC2)cc1
6.62 µM	O=[N+]([O-])c1ccccc1CN1CCOCCOCCN(Cc2ccccc2[N+](=O)[O-])CCOCC1
inactive	COc1ccc(CN2CCOCCOCCN(Cc3ccc(OC)cc3)CCOCC2)cc1

same assay, conditions: thallium flux FluoZin2 fluorescence, at 1 mM (top of the series)

% TPNQ activity	Structure (SMILES)
14.7%	N#Cc1cc(CN2CCOCCOCCN(Cc3ccc(F)c(C#N)c3)CCOCC2)ccc1F
43.4%	COc1ccc(CN2CCOCCOCCN(Cc3ccc(OC)nc3)CCOCC2)cn1
inactive	CSc1ccc(CN2CCOCCOCCN(Cc3ccc(SC)cc3)CCOCC2)cc1
